From ChEMBL document CHEMBL5143539, “Synthesis and evaluation of dual-action kanglemycin-fluoroquinolone hybrid antibiotics” (Bioorg Med Chem Lett, 2022)
In brackets after ≈: the same amount, converted by molar mass.

Legend:
HEK293 = test: Cytotoxicity against HEK293 cells; format: toxicity, cell-based, Homo sapiens
Staphylococcus aureus [1] = test: Antibacterial activity against rifampicin resistant Staphylococcus aureus harboring RpoBH481Y mutant assessed as inhibition of bacterial growth; format: functional
Staphylococcus aureus [2] = test: Antibacterial activity against wild type Staphylococcus aureus assessed as inhibition of bacterial growth; format: functional
Staphylococcus aureus [3] = test: Antibacterial activity against ciprofloxacin resistant Staphylococcus aureus harboring ParCS80F and GyrAS84L double mutant assessed as inhibition of bacterial growth; format: functional
Staphylococcus aureus [4] = test: Antibacterial activity against Staphylococcus aureus harboring RpoBH481Y/ParCS80F/GyrAS84L triple mutant assessed as inhibition of bacterial growth; format: functional
Escherichia coli = test: Antibacterial activity against Escherichia coli assessed as inhibition of bacterial growth; format: functional
Outline: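 Run in duplicate, with the same result obtained in each trial.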

CC(=O)O[C@H]1[C@H](C)[C@H](O)[C@H](C)[C@@H](O)[C@@H](C(C)OC(=O)C(C)(C)CC(=O)O)/C=C/C=C(/C)C(=O)Nc2c3oc4cc(NCCCCCCCCC(=O)N5Cc6cc(-c7ccc8c(=O)c(C(=O)O)cn(C9CC9)c8c7OC(F)F)ccc6[C@H]5C)cc(O)c4nc-3c3c4c(c(C)c(O)c3c2=O)O[C@](C)(O/C=C/[C@H](O[C@H]2C[C@@H]3OCO[C@@H]3[C@@H](C)O2)[C@H]1C)C4=O (stereo not given in full)
IC50 (HEK293): > 64 µg/mL | MIC (Staphylococcus aureus [1]): 8 µg/mL (≈ 4.8 µM) | MIC (Staphylococcus aureus [2]): 4 µg/mL (≈ 2.4 µM) | MIC (Staphylococcus aureus [3]): 4 µg/mL (≈ 2.4 µM) | MIC (Staphylococcus aureus [4]): > 64 µg/mL | MIC (Escherichia coli): > 64 µg/mL

CC(=O)O[C@H]1[C@H](C)[C@H](O)[C@H](C)[C@@H](O)[C@@H](C(C)OC(=O)C(C)(C)CC(=O)O)/C=C/C=C(/C)C(=O)Nc2c3oc4cc(NCCCCCC(=O)N5Cc6cc(-c7ccc8c(=O)c(C(=O)O)cn(C9CC9)c8c7OC(F)F)ccc6[C@H]5C)cc(O)c4nc-3c3c4c(c(C)c(O)c3c2=O)O[C@](C)(O/C=C/[C@H](O[C@H]2C[C@@H]3OCO[C@@H]3[C@@H](C)O2)[C@H]1C)C4=O (stereo not given in full)
IC50 (HEK293): > 64 µg/mL | MIC (Staphylococcus aureus [1]): 4 µg/mL (≈ 2.46 µM) | MIC (Staphylococcus aureus [2]): 1 µg/mL (≈ 0.615 µM) | MIC (Staphylococcus aureus [3]): 2 µg/mL (≈ 1.23 µM) | MIC (Staphylococcus aureus [4]): > 64 µg/mL | MIC (Escherichia coli): > 64 µg/mL

CC(=O)O[C@H]1[C@H](C)[C@H](O)[C@H](C)[C@@H](O)[C@@H](C(C)OC(=O)C(C)(C)CC(=O)O)/C=C/C=C(/C)C(=O)Nc2c3oc4cc(NCCCN5Cc6cc(-c7ccc8c(=O)c(C(=O)O)cn(C9CC9)c8c7OC(F)F)ccc6[C@H]5C)cc(O)c4nc-3c3c4c(c(C)c(O)c3c2=O)O[C@](C)(O/C=C/[C@H](O[C@H]2C[C@@H]3OCO[C@@H]3[C@@H](C)O2)[C@H]1C)C4=O (stereo not given in full)
IC50 (HEK293): > 64 µg/mL | MIC (Staphylococcus aureus [1]): 8 µg/mL (≈ 5.1 µM) | MIC (Staphylococcus aureus [2]): 4 µg/mL (≈ 2.55 µM) | MIC (Staphylococcus aureus [3]): 16 µg/mL (≈ 10.2 µM) | MIC (Staphylococcus aureus [4]): > 64 µg/mL | MIC (Escherichia coli): > 64 µg/mL

CC(=O)O[C@H]1[C@H](C)[C@H](O)[C@H](C)[C@@H](O)[C@@H](C(C)OC(=O)C(C)(C)CC(=O)O)/C=C/C=C(/C)C(=O)Nc2c3oc4cc(NCCCN5CCN(c6cc7c(cc6F)c(=O)c(C(=O)O)cn7C6CC6)CC5)cc(O)c4nc-3c3c4c(c(C)c(O)c3c2=O)O[C@](C)(O/C=C/[C@H](O[C@H]2C[C@@H]3OCO[C@@H]3[C@@H](C)O2)[C@H]1C)C4=O (stereo not given in full)
IC50 (HEK293): 44 µg/mL (≈ 29.9 µM) | MIC (Staphylococcus aureus [1]): 8 µg/mL (≈ 5.43 µM) | MIC (Staphylococcus aureus [2]): 4 µg/mL (≈ 2.71 µM) | MIC (Staphylococcus aureus [3]): 4 µg/mL (≈ 2.71 µM) | MIC (Staphylococcus aureus [4]): > 64 µg/mL | MIC (Escherichia coli): 16 µg/mL (≈ 10.9 µM)

CC(=O)O[C@H]1[C@H](C)[C@H](O)[C@H](C)[C@@H](O)[C@@H](C(C)OC(=O)C(C)(C)CC(=O)O)/C=C/C=C(/C)C(=O)Nc2c3oc4cc(NCCCNC5(c6c(F)cc7c(=O)c(C(=O)O)cn8c7c6OC[C@@H]8C)CC5)cc(O)c4nc-3c3c4c(c(C)c(O)c3c2=O)O[C@](C)(O/C=C/[C@H](O[C@H]2C[C@@H]3OCO[C@@H]3[C@@H](C)O2)[C@H]1C)C4=O (stereo not given in full)
IC50 (HEK293): > 64 µg/mL | MIC (Staphylococcus aureus [1]): > 64 µg/mL | MIC (Staphylococcus aureus [2]): 4 µg/mL (≈ 2.74 µM) | MIC (Staphylococcus aureus [3]): 4 µg/mL (≈ 2.74 µM) | MIC (Staphylococcus aureus [4]): > 64 µg/mL | MIC (Escherichia coli): 64 µg/mL (≈ 43.8 µM)

CC(=O)O[C@H]1[C@H](C)[C@H](O)[C@H](C)[C@@H](O)[C@@H](C(C)OC(=O)C(C)(C)CC(=O)O)/C=C/C=C(/C)C(=O)Nc2c3oc4cc(N5CCCn6nc(C(=O)N7Cc8cc(-c9ccc%10c(=O)c(C(=O)O)cn(C%11CC%11)c%10c9OC(F)F)ccc8[C@H]7C)cc6C5)cc(O)c4nc-3c3c4c(c(C)c(O)c3c2=O)O[C@](C)(O/C=C/[C@H](O[C@H]2C[C@@H]3OCO[C@@H]3[C@@H](C)O2)[C@H]1C)C4=O (stereo not given in full)
IC50 (HEK293): > 64 µg/mL | MIC (Staphylococcus aureus [1]): > 64 µg/mL | MIC (Staphylococcus aureus [2]): 16 µg/mL (≈ 9.55 µM) | MIC (Staphylococcus aureus [3]): 16 µg/mL (≈ 9.55 µM) | MIC (Staphylococcus aureus [4]): > 64 µg/mL | MIC (Escherichia coli): > 64 µg/mL

COc1c(N2CCCC(N(C)CCCNc3cc(O)c4nc5c6c7c8c(C)c(O)c6c(=O)c(c-5oc4c3)NC(=O)/C(C)=C\C=C\[C@H](C(C)OC(=O)C(C)(C)CC(=O)O)[C@H](O)[C@@H](C)[C@@H](O)[C@@H](C)[C@H](OC(C)=O)[C@H](C)[C@@H](O[C@H]3C[C@@H]4OCO[C@@H]4[C@@H](C)O3)/C=C/O[C@@](C)(O8)C7=O)C2)c(F)cc2c(=O)c(C(=O)O)cn(C3CC3)c12 (stereo not given in full)
IC50 (HEK293): > 64 µg/mL | MIC (Staphylococcus aureus [1]): 16 µg/mL (≈ 10.4 µM) | MIC (Staphylococcus aureus [2]): 8 µg/mL (≈ 5.22 µM) | MIC (Staphylococcus aureus [3]): 8 µg/mL (≈ 5.22 µM) | MIC (Staphylococcus aureus [4]): > 64 µg/mL | MIC (Escherichia coli): > 64 µg/mL

CC(=O)O[C@H]1[C@H](C)[C@H](O)[C@H](C)[C@@H](O)[C@@H](C(C)OC(=O)C(C)(C)CC(=O)O)/C=C/C=C(/C)C(=O)Nc2c3oc4cc(N5CCC(CCCC(=O)N6Cc7cc(-c8ccc9c(=O)c(C(=O)O)cn(C%10CC%10)c9c8OC(F)F)ccc7[C@H]6C)CC5)cc(O)c4nc-3c3c4c(c(C)c(O)c3c2=O)O[C@](C)(O/C=C/[C@H](O[C@H]2C[C@@H]3OCO[C@@H]3[C@@H](C)O2)[C@H]1C)C4=O (stereo not given in full)
IC50 (HEK293): > 64 µg/mL | MIC (Staphylococcus aureus [1]): > 64 µg/mL | MIC (Staphylococcus aureus [2]): 64 µg/mL (≈ 38.4 µM) | MIC (Staphylococcus aureus [3]): 64 µg/mL (≈ 38.4 µM) | MIC (Staphylococcus aureus [4]): > 64 µg/mL | MIC (Escherichia coli): > 64 µg/mL

COc1c(N2C[C@@H]3CCCN(CCCNc4cc(O)c5nc6c7c8c9c(C)c(O)c7c(=O)c(c-6oc5c4)NC(=O)/C(C)=C\C=C\[C@H](C(C)OC(=O)C(C)(C)CC(=O)O)[C@H](O)[C@@H](C)[C@@H](O)[C@@H](C)[C@H](OC(C)=O)[C@H](C)[C@@H](O[C@H]4C[C@@H]5OCO[C@@H]5[C@@H](C)O4)/C=C/O[C@@](C)(O9)C8=O)[C@@H]3C2)c(F)cc2c(=O)c(C(=O)O)cn(C3CC3)c12 (stereo not given in full)
IC50 (HEK293): 38 µg/mL (≈ 24.6 µM) | MIC (Staphylococcus aureus [1]): 16 µg/mL (≈ 10.4 µM) | MIC (Staphylococcus aureus [2]): 1 µg/mL (≈ 0.648 µM) | MIC (Staphylococcus aureus [3]): 1 µg/mL (≈ 0.648 µM) | MIC (Staphylococcus aureus [4]): > 64 µg/mL | MIC (Escherichia coli): > 64 µg/mL

COc1c(N2C[C@@H]3CCCN(c4cc(O)c5nc6c7c8c9c(C)c(O)c7c(=O)c(c-6oc5c4)NC(=O)/C(C)=C\C=C\[C@H](C(C)OC(=O)C(C)(C)CC(=O)O)[C@H](O)[C@@H](C)[C@@H](O)[C@@H](C)[C@H](OC(C)=O)[C@H](C)[C@@H](O[C@H]4C[C@@H]5OCO[C@@H]5[C@@H](C)O4)/C=C/O[C@@](C)(O9)C8=O)[C@@H]3C2)c(F)cc2c(=O)c(C(=O)O)cn(C3CC3)c12 (stereo not given in full)
IC50 (HEK293): > 64 µg/mL | MIC (Staphylococcus aureus [1]): 8 µg/mL (≈ 5.38 µM) | MIC (Staphylococcus aureus [2]): 0.5 µg/mL (≈ 0.336 µM) | MIC (Staphylococcus aureus [3]): 0.5 µg/mL (≈ 0.336 µM) | MIC (Staphylococcus aureus [4]): > 64 µg/mL | MIC (Escherichia coli): 32 µg/mL (≈ 21.5 µM)
